Activity calls are given as the source filed them. No cut-off for these calls is given here.
What was measured:
[1] = molecular target: T1, Amyloid-beta precursor protein (Homo sapiens, UniProt P05067); assay: Inhibition of self-induced amyloid beta (1 to 42) (unknown origin) aggregation at 12.5 uM measured after 48 hrs by ThT fluorescence assay relative to control
How it was run: (§1)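 Aβ1-42 is pretreated with HFIP (8 mg/ml) and dried to a film under nitrogen. The film is dissolved in DMSO to a 5 mM stock. This is diluted in 50 mM phosphate buffer, pH 7.4, to 100 µM final peptide, with or without compound, and incubated at 37 °C for 48 h. Samples are then diluted with 50 mM glycine-NaOH, pH 8.0, and fibrils quantified by ThT fluorescence. Blanks without Aβ are subtracted. Values are means ± SD of three experiments.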

[2] = Antioxidant activity assessed as DPPH radical scavenging activity at 50 uM preincubated for 5 mins followed by DPPH addition and measured after 30 mins by ultraviolet spectrophotometric analysis relative to control; assay type: functional
How it was run: (§2)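 DPPH (0.1 mM) in methanol. Test compound was added and held 5 min before DPPH, then 30 min incubation. Absorbance read at 517 nm. Scavenging % = (A1−A2)/A1×100, with A1 the control absorbance and A2 the compound absorbance. Run in triplicate in 96-well plates.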

[3] = Selectivity index, ratio of IC50 for equine serum BuChE to IC50 for electric eel Ache
How it was run: (§3)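 Ellman method. Equine serum BuChE 0.06 U/mL (for ratio lines, electric eel AChE 0.22 U/mL) in 1 M potassium phosphate buffer. Enzyme stood 5 min with compound before 0.01 M DTNB was added, with butyrylthiocholine iodide as substrate (acetylthiocholine for AChE). Compound range 0.01–100 µM final. IC50 as mean ± SD of three independent experiments. SI = IC50 BuChE / IC50 AChE.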

[4] = molecular target: T1, Amyloid-beta precursor protein; assay: Inhibition of self-induced amyloid beta (1 to 42) (unknown origin) aggregation at 100 uM measured after 48 hrs by ThT fluorescence assay relative to control; how it was run: as §1
[5] = Antioxidant activity assessed as trolox equivalent of AAPH-induced radical scavenging activity at 100 uM preincubated for 15 mins followed by AAPH addition and measured at 1 minute interval for 80 mins by ORAC-FL assay; assay type: functional
How it was run: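 ORAC-FL in 75 mM phosphate buffer, pH 7.4. Fluorescein 70 nM final was preincubated with the antioxidant 15 min at 37 °C, then AAPH 12 mM final was added. Fluorescence read every minute for 80 min (ex 485/em 520 nm). Net AUC = AUC sample minus AUC blank. Trolox calibration 1–8 µM gave Trolox equivalents. At least three independent runs, each in triplicate.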

[6] = molecular target: T1, Amyloid-beta precursor protein; assay: Inhibition of self-induced amyloid beta (1 to 42) (unknown origin) aggregation at 50 uM for 48 hrs by TEM analysis
How it was run: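 Aβ1-42 in 50 mM phosphate buffer, pH 7.4, is incubated with or without compound at 37 °C for 48 h, with a curcumin co-incubation and a 0 h sample as comparisons. 10 µL aliquots are applied to carbon grids for 1 min at room temperature, washed with water and negatively stained with sodium phosphotungstate for 1 min. Fibrils are then imaged by transmission electron microscopy.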

[7] = molecular target: T1, Amyloid-beta precursor protein; assay: Inhibition of self-induced amyloid beta (1 to 42) (unknown origin) aggregation measured after 48 hrs by ThT fluorescence assay; how it was run: as §1
[8] = molecular target: T1, Amyloid-beta precursor protein; assay: Inhibition of self-induced amyloid beta (1 to 42) (unknown origin) aggregation at 75 uM measured after 48 hrs by ThT fluorescence assay relative to control; how it was run: as §1
[9] = molecular target: T1, Amyloid-beta precursor protein; assay: Inhibition of self-induced amyloid beta (1 to 42) (unknown origin) aggregation at 25 uM measured after 48 hrs by ThT fluorescence assay relative to control; how it was run: as §1
Acetylcholinesterase = Acetylcholinesterase (Electrophorus electricus, UniProt O42275); assay: Inhibition of electric eel Ache using acetylthiocholine iodide as substrate preincubated for 5 mins followed by substrate addition and measured after 5 mins by Ellman method
Acetylcholinesterase, sequence (O42275 whole entry): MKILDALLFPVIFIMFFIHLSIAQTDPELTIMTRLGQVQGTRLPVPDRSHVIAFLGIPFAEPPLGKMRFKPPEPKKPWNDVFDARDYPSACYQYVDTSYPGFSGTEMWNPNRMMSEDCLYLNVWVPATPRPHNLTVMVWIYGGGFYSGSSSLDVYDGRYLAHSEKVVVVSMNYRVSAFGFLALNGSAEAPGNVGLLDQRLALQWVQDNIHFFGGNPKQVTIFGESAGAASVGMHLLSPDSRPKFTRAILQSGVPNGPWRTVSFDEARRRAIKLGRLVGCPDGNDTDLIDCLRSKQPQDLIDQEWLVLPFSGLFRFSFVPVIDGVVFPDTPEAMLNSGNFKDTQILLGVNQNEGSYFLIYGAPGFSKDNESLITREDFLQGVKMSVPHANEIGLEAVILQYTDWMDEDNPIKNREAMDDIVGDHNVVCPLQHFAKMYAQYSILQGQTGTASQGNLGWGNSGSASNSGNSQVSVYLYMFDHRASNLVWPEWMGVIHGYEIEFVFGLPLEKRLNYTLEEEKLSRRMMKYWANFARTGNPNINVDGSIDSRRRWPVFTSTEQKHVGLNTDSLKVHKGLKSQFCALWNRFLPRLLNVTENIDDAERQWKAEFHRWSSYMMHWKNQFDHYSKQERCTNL

[10] = molecular target: T1, Amyloid-beta precursor protein; assay: Disaggregation of self-induced amyloid beta (1 to 42) (unknown origin) preformed fibrils measured after 24 hrs by ThT fluorescence assay relative to control
How it was run: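 HFIP-pretreated Aβ1-42, DMSO stock, diluted in 50 mM phosphate buffer pH 7.4 (100 µM final). Incubated 48 h at 37 °C to form fibrils, then compound or buffer added and held 24 h at 37 °C. Diluted to 200 µl with glycine-NaOH 50 mM pH 8.0, then ThT fluorescence read. Peptide-free buffer blanks with and without compound. Triplicates.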

[11] = molecular target: T1, Amyloid-beta precursor protein; assay: Inhibition of HFIP-pretreated self-induced amyloid beta (1 to 42) (unknown origin) aggregation at 50 uM measured after 48 hrs by ThT fluorescence assay relative to control
How it was run: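 Aβ1-42 pretreated with HFIP (8 mg/ml), dried under nitrogen, 5 mM stock in DMSO. Diluted in 50 mM phosphate buffer pH 7.4 to 100 µM final and incubated with or without 50 µM compound for 48 h at 37 °C. Diluted with glycine-NaOH 50 mM pH 8.0, then ThT fluorescence read. Buffer blanks included. Mean ± SD of three experiments.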

Cholinesterase = Cholinesterase (Equus caballus, UniProt P81908); assay: Inhibition of equine serum BuChE using butyrylthiocholine iodide as substrate preincubated for 5 mins followed by substrate addition and measured after 5 mins by Ellman method; how it was run: as §3
Cholinesterase, sequence (P81908 whole entry): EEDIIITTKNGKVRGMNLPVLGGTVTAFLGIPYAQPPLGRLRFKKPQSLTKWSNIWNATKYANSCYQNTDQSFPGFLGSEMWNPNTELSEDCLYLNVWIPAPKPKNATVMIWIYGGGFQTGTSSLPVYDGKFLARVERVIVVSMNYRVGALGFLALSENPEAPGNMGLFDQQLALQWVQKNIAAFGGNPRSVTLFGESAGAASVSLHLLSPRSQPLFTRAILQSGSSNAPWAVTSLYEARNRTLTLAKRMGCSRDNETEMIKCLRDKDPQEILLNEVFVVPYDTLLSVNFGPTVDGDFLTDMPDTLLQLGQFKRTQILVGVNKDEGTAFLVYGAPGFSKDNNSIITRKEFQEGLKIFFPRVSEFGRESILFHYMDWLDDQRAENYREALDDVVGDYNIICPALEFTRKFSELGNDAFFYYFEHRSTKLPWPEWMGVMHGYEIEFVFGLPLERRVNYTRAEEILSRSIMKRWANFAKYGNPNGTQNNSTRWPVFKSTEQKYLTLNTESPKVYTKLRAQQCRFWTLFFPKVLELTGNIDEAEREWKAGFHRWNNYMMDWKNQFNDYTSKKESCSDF

[12] = molecular target: T1, Amyloid-beta precursor protein; conditions: 25 uM
[13] = Antioxidant activity assessed as DPPH radical scavenging activity at 100 uM preincubated for 5 mins followed by DPPH addition and measured after 30 mins by ultraviolet spectrophotometric analysis relative to control; assay type: functional; how it was run: as §2
[14] = Antioxidant activity assessed as DPPH radical scavenging activity at 10 uM preincubated for 5 mins followed by DPPH addition and measured after 30 mins by ultraviolet spectrophotometric analysis relative to control; assay type: functional; how it was run: as §2

T1 sequence (P05067 whole entry): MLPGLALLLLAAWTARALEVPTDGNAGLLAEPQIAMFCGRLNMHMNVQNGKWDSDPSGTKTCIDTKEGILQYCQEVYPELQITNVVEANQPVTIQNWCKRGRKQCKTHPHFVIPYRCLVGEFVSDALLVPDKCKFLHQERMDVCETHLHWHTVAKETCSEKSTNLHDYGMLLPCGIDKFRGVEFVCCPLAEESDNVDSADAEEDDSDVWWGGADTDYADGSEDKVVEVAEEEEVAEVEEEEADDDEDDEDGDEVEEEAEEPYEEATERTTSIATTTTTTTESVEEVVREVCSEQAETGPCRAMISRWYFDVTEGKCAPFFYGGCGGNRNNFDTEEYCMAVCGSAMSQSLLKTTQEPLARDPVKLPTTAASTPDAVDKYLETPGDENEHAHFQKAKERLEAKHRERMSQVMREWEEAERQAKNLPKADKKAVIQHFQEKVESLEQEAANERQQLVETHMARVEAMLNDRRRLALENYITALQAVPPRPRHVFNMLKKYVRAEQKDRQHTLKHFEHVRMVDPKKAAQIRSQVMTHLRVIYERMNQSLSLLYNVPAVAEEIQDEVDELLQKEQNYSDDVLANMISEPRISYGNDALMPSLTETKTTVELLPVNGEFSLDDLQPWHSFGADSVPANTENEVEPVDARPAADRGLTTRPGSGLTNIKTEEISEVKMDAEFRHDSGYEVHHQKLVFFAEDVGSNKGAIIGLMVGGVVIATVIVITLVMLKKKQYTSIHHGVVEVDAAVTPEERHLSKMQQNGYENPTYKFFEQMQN

Structure (SMILES) | inhibition [1] [%] | Activity [2] [%] | Ratio IC50 [3] | inhibition [4] [%] | Activity (umolequiv/umol) [5] | inhibition [6] | IC50 [7] [nM] | inhibition [8] [%] | inhibition [9] [%] | IC50 (Acetylcholinesterase) [nM] | Activity [10] [%] | inhibition [11] | IC50 (Cholinesterase) [nM] | inhibition [12] | Activity [13] [%] | Activity [14] [%]
Fc1ccc(C2C=C(c3cccc4ccccc34)Nc3nncn32)cc1 (stereo not drawn) | 70.4 | 36.2 | 19.7 | 95.4 | 0.347 | Active | 3870 | 87.5 | 82.4 | 1910 | 62.6 | 85.5% | 39000 |  |  | 
COc1cc(/C=C/C(=O)CC(=O)/C=C/c2ccc(O)c(OC)c2)ccc1O |  |  |  |  |  |  |  |  |  |  |  |  |  | Active |  | 
O=[N+]([O-])c1cccc(C2C=C(c3cccc4ccccc34)Nc3nncn32)c1 (stereo not drawn) | 42 | 33 |  | 91.4 | 0.508 | Active | 17400 | 85.8 | 59.3 | > 100000 | 58.8 | 72.8% | > 100000 |  |  | 
COc1ccc(-c2cc(-c3cccc4ccccc34)nc3nncn23)cc1OC |  | 27.9 | > 33.4 |  | 0.234 |  |  |  |  | 3000 |  | 36.6% | > 100000 |  |  | 
CN(C)c1ccc(-c2cc(-c3cccc4ccccc34)nc3nncn23)cc1 |  | 21.3 | 166 |  | 0.171 |  |  |  |  | 126 | 54.5 | 43.1% | 20900 |  |  | 
COc1ccc(C2C=C(c3cccc4ccccc34)Nc3nncn32)cc1 (stereo not drawn) |  | 35 | 17.4 |  | 0.446 |  |  |  |  | 8.6 |  | 31.2% | 150 |  |  | 
Clc1ccccc1C1C=C(c2cccc3ccccc23)Nc2nncn21 (stereo not drawn) |  | 15.5 | 1.03 |  | 0.39 |  |  |  |  | 74 |  | 40.4% | 76 |  |  | 
COc1ccc(OC)c(C2C=C(c3cccc4ccccc34)Nc3nncn32)c1 (stereo not drawn) |  | 53.8 | > 160 |  | 0.472 |  |  |  |  | 602 | 47.9 | 42.1% | > 100000 |  |  | 
O=C(O)c1cc(O)c(O)c(O)c1 |  |  |  |  |  |  |  |  |  |  |  |  |  |  | 95.3 | 66
c1ccc(-c2cc(-c3cccc4ccccc34)nc3nncn23)cc1 |  | 18.8 | > 168 |  | 0.301 |  |  |  |  | 597 |  | inactive | > 100000 |  |  | 
c1coc(-c2cc(-c3cccc4ccccc34)nc3nncn23)c1 |  | 20.4 | 37.7 |  | 0.101 |  |  |  |  | 14 |  | 12.1% | 528 |  |  | 
Clc1ccc(C2C=C(c3cccc4ccccc34)Nc3nncn32)cc1 (stereo not drawn) |  | 19.2 | 2.42 |  | 0.268 |  |  |  |  | 371 |  | inactive | 900 |  |  | 

Reference: ChEMBL document CHEMBL4387749, “Naphthalene-triazolopyrimidine hybrid compounds as potential multifunctional anti-Alzheimer's agents” (Bioorg Med Chem, 2019)
